Holding throughout (type): functional
In assay [1] the test system is MDA-MB-231. The experiment in a line: Antiinvasive activity in human MDA-MB-231 cells assessed as inhibition of cell invasion at 5 uM by boyden chamber method relative to control.
In assay [2] the test system is MDA-MB-231. The experiment in a line: Ex vivo antitumor activity against human MDA-MB-231 cells co-cultured with neonatal Swiss mouse bone in BGJb medium assessed as inhibition of tumor growth at 5 uM administered simultaneously with cancer cells measured on day 5 post treatment by Gaussia luciferase reporter gene assay relative to control. In a few lines: (§1)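 Calvariae from […] Swiss mouse pups were punched into 4 or 5 mm disks. Each was seeded with 1 x 10^4 tumor cells (lentiviral secreted Gaussia luciferase/GFP-blasticidin, FACS-sorted GFP+) in BGJb plus 10% fetal calf serum at 37°C, 5% CO2. After 24 h bones moved to fresh wells; medium changed every 2 days. Conditioned-medium luciferase read as RLU. Biological triplicate, mean ± SD, Welch's t-test.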
(In general: In a reporter assay the amount or activity of a reporter protein is the signal.)

Assay [3] has as its system MDA-MB-231. The experiment in a line: Ex vivo antitumor activity against human MDA-MB-231 cells co-cultured with neonatal Swiss mouse bone in BGJb medium assessed as inhibition of tumor growth at 5 uM administered simultaneously with cancer cells measured on day 7 post treatment by Gaussia luciferase reporter gene assay relative to control. The gist of the method: as §1

Assay [4] has as its system MDA-MB-231. Kind of assay: Ex vivo antitumor activity against human MDA-MB-231 cells co-cultured with neonatal Swiss mouse bone in BGJb medium assessed as inhibition of tumor growth at 5 uM administered on day 2 post cancer cells addition measured on day 5 post treatment by Gaussia luciferase reporter gene assay relative to control. The gist of the method:
as §1

The subject of assay [5] is MDA-MB-231. Kind of assay: Ex vivo antitumor activity against human MDA-MB-231 cells co-cultured with neonatal Swiss mouse bone in BGJb medium assessed as inhibition of tumor growth at 5 uM administered on day 2 post cancer cells addition measured on day 7 post treatment by Gaussia luciferase reporter gene assay relative to control. In a few lines: as §1

Each structure is given as a SMILES string. Activity calls are given as the source filed them. The calls are words filed in the database; no cut-off is given here.

Broadly, the inhibition is the percentage by which the read-out fell short of the control. Regarding `COc1cccc(C2=NNC3C(=O)N(CCc4c[nH]c5ccccc45)C(c4cccc(F)c4)C23)c1` (centres undefined), the inhibition at 5 µM in the assay with MDA-MB-231 [1] amounted to 90%. Also, the TGI entry in the assay with MDA-MB-231 [2] and with MDA-MB-231 [4] was “Active” throughout. Also, the TGI in the assay on MDA-MB-231 [3] and in the assay with MDA-MB-231 [5] was >50% throughout.
As to `Cc1ccc(N2C(=O)C3C(C(c4ccc(Cl)cc4)=NN3C)C2c2cccc(F)c2)cc1Br` (centres undefined), in the assay with MDA-MB-231 [1], the inhibition at 5 µM was > 70%. Further, the TGI entry in the assay on MDA-MB-231 [2], with MDA-MB-231 [3], in the assay with MDA-MB-231 [4] and in the assay with MDA-MB-231 [5] was “Active” in each case.
In the case of `O=C1C2C(C(c3ccc(Cl)cc3)=NN2C2CCCCC2)C(c2cccc(F)c2)N1CCc1c[nH]c2ccccc12` (centres undefined), in the assay on MDA-MB-231 [1], the inhibition result is “inactive”. Besides, the TGI entry in the assay on MDA-MB-231 [2], in the assay with MDA-MB-231 [3], in the assay with MDA-MB-231 [4] and with MDA-MB-231 [5] was “Active” in each case.
Regarding `O=C1C2NN=C(c3ccc(Cl)cc3)C2C(c2cccc(F)c2)N1c1cccc(Br)c1` (centres undefined), the inhibition at 5 µM in the assay on MDA-MB-231 [1] is > 70%. Further, the TGI entry in the assay with MDA-MB-231 [2], in the assay with MDA-MB-231 [3], with MDA-MB-231 [4] and in the assay with MDA-MB-231 [5] was “Active” throughout.
In the case of `Cc1ccc(N2C(=O)C3C(C(c4ccc(Cl)cc4)=NN3C(C)C)C2c2cccc(F)c2)cc1Br` (centres undefined), the TGI result with MDA-MB-231 [2], in the assay with MDA-MB-231 [3], with MDA-MB-231 [4] and with MDA-MB-231 [5] was “Active” in each case.
Regarding `Cc1ccc(N2C(=O)C3NN=C(c4ccc(Cl)cc4)C3C2c2cccc(C(F)(F)F)c2)cc1Br` (centres undefined), the inhibition at 5 µM with MDA-MB-231 [1] was > 70%. The TGI result in the assay on MDA-MB-231 [2], in the assay on MDA-MB-231 [3], in the assay with MDA-MB-231 [4] and in the assay on MDA-MB-231 [5] was “Active” each time.

The values are drawn from ChEMBL document CHEMBL4308891, “Small molecules inhibit ex vivo tumor growth in bone” (Bioorg Med Chem, 2018).
